# Measurements from different studies.
# Cell line: HepG2
# Observed: cell growth or viability
Compound,assay,conditions,CC50
O=C1c2ccccc2C(=O)c2c(NCCc3ccc(O)cc3)ccc(NCCc3ccc(O)cc3)c21,ATP luminescence,72 h,16.1 µM
FC(F)(F)c1cc(Nc2ncnc3ccc(-c4cccc(N5CCOCC5)c4)cc23)ccc1Cl,MTT,48 h,29 µM
CO[C@H]1/C=C/O[C@@]2(C)Oc3c(C)c(O)c4c(c3C2=O)C2=NC3(CCN(CC(C)C)CC3)NC2=C(NC(=O)/C(C)=C\C=C\[C@H](C)[C@H](O)[C@@H](C)[C@@H](O)[C@@H](C)[C@H](OC(C)=O)[C@@H]1C)C4=O,,48 h,170 µM
N=C(CC(O)c1nc2ccccc2c2ccc(Br)cc12)Nc1ccc(F)cc1 (centres unmarked),neutral red,24 h,> 25 µM
CC(C)N(c1ccc(C#N)cc1)c1ccc(NC(=O)CN(C)c2ccccc2N2CCCC2=O)cn1,ATP luminescence,48 h,> 40 µM
Cc1ccc(Nc2ncnc3ccc(-c4cccc(N5CCOCC5)c4)cc23)cc1,MTT,48 h,19 µM
CN(CC(=O)Nc1ccc(N(C)c2ccc(Cl)c(Cl)c2)cc1)c1ccccc1N1CCCC1=O,ATP luminescence,48 h,> 40 µM
CN1CCN(c2cccc(-c3ccc4ncnc(Nc5ccc(Cl)c(C(F)(F)F)c5)c4c3)c2)CC1,MTT,48 h,15 µM
CC(C)N(c1ccc(Cl)c(F)c1)c1ccc(NC(=O)CN(C)c2ccccc2N2CCCC2=O)c(F)c1,ATP luminescence,48 h,> 40 µM
O=[N+]([O-])c1ccc(Nc2ncnc3ccc(-c4cccc(N5CCOCC5)c4)cc23)cc1C(F)(F)F,MTT,48 h,> 40 µM
CCC(C)N(c1ccc(C)cc1)c1ccc(NC(=O)CN(C)c2ccccc2N2CCCC2=O)cc1 (centres unmarked),ATP luminescence,48 h,> 40 µM
C[n+]1cc2c3c(ccc2c2ccc4cc5c(cc4c21)OCO5)OCO3,ATP luminescence,72 h,9.44 µM
Cc1ccc(N(C)c2ccc(NC(=O)CN(C)c3cccnc3N3CCCC3=O)cc2)cc1,ATP luminescence,48 h,> 40 µM
N=C(CC(O)c1cc2cccnc2c2cccnc12)Nc1ccc(F)cc1 (centres unmarked),neutral red,24 h,265 µM
Clc1ccc(Nc2ncnc3ccc(-c4cccc(N5CCOCC5)c4)cc23)cc1,MTT,48 h,18 µM
N=C(CC(O)c1ccnc2c1ccc1ccccc12)Nc1ccc(F)cc1 (centres unmarked),neutral red,,33.3 µM
CCCCCCNc1nc(NC2CCN(C)CC2)c2cc(OC)c(OC)cc2n1,ATP luminescence,72 h,2.03 µM
